Measured values as given in ChEMBL document CHEMBL4376875, “Synthesis and Biological Evaluation of B-Cell Lymphoma 6 Inhibitors of N-Phenyl-4-pyrimidinamine Derivatives Bearing Potent Activities against Tumor Growth” (J Med Chem, 2020).
Calls of active or inactive are those of the source. The rule behind the calls is not given here.

Tests used:
Mus musculus [1] = species on record: Mus musculus; settings: C57BL/6, 10 mg/kg
[2] = Metabolic stability in human liver microsomes assessed as compound remaining measured after 60 mins; format: ADME, Microsome; settings: read-out: Stability
Mus musculus [3] = test: In vivo inhibition of GC formation in NP-CGG immunized C57BL/6 mouse assessed as splenic GC B cells (GL7+FAS+B220+) at 10 mg/kg, iv administered 3 days once for 12 days starting from 2 days after NP-CGG addition by flow cytometry (reference value: 1.97%); format: functional; design: scale not given: the % may be the effect or the level left
Mus musculus [4] = test: Upregulation of CXCR4 mRNA expression in SCID mouse xenografted with human SUDHL4 cells at 5 to 10 mg/kg, iv administered 3 days once for 15 days by qPCR analysis; format: functional, organism-based
Outline: (§1)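 Male SCID mice, 6 weeks old, received 1 × 10⁷ SUDHL4 cells s.c. At about 100 mm³, mice were randomized (n = 7) to vehicle (20% 2-hydroxypropyl-β-cyclodextrin) or 5 or 10 mg/kg every 3 days i.v. for 15 days. Body weight and caliper volume (L × W² × 0.52) were recorded every 3 days. At sacrifice, tissues were fixed in 4% paraformaldehyde and paraffin-embedded for H&E or Ki67 IHC. Tumor mRNA was assayed by qPCR.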

SUD4 [5] = test: Antitumor activity against human SUDHL4 cells xenografted in SCID mouse assessed as reduction in tumor growth at 5 mg/kg, iv administered 3 days once for 15 days and measured every 3 days; format: functional, organism-based
Outline: as §1

SUD4 [6] = test: Induction of apoptosis in human SUDHL4 cells incubated for 48 hrs by annexin V-FITC and propidium iodide staining based flow cytometry analysis; format: functional, cell-based
[7] = Toxicity in SCID mouse xenografted with human SUDHL4 cells assessed as adverse effect on lungs morphology at 5 to 10 mg/kg, iv administered 3 days once for 15 days by H and E staining analysis; format: organism-based; settings: in vivo
Outline: as §1

SUD4 [8] = test: Antiproliferative activity against human SUDHL4 cells assessed as reduction in living cells incubated for 48 hrs by Edu based flow cytometry analysis; format: functional, cell-based
Outline: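 SUDHL4 cells were treated for 48 h, then pulsed with 10 μM EdU for 2 h, fixed, permeabilized and stained with EdU/Alexa Fluor Azide 488 for 30 min. Living and S-phase cells were counted by flow cytometry. Triplicate.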

SUD4 [9] = test: Antiproliferative activity against human SUDHL4 cells assessed as reduction in cell viability incubated for 72 hrs by CCK8 assay; settings: SU-DHL-4, 72 h
Toledo [10] = test: Effect on CDKN1A mRNA expression in BCL6-negative human Toledo cells at 1.25 to 5 uM incubated for 24 hrs by RT-PCR analysis; format: functional, cell-based
Outline: (§2)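 Toledo cells (BCL6-independent) were exposed to 1.25, 2.50 or 5.00 μM for 24 h, then mRNA was collected. Target-gene transcripts were quantified by real-time quantitative PCR against vehicle control.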

DOHH-2 = test: Antiproliferative activity against human DOHH2 cells assessed as reduction in cell viability incubated for 72 hrs by CCK8 assay; settings: DOHH-2, 72 h
SUD4 [11] = test: Induction of apoptosis in human SUDHL4 cells assessed as early apoptotic cells at 0.625 uM incubated for 48 hrs by annexin V-FITC and propidium iodide staining based flow cytometry analysis (reference value: 2.62%); format: functional
[12] = Metabolic stability in human liver assessed as intrinsic clearance; format: ADME, tissue-based; settings: read-out: CLH
Outline: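 Incubation with human liver microsomes. Intrinsic clearance was scaled to liver using 45 mg microsomal protein per g liver and 20 g liver per kg body weight. Half-life was also determined.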

Mus musculus [13] = test: Upregulation of CD69 mRNA expression in SCID mouse xenografted with human SUDHL4 cells at 5 to 10 mg/kg, iv administered 3 days once for 15 days by qPCR analysis; format: functional, organism-based
Outline: as §1

[14] = Toxicity in SCID mouse xenografted with human SUDHL4 cells assessed as adverse effect on spleen morphology at 5 to 10 mg/kg, iv administered 3 days once for 15 days by H and E staining analysis; format: organism-based; settings: in vivo
Outline: as §1

Toledo [15] = test: Effect on CXCR4 mRNA expression in BCL6-negative human Toledo cells at 1.25 to 5 uM incubated for 24 hrs by RT-PCR analysis; format: functional, cell-based
Outline: as §2

NCM460 = test: Cytotoxicity against human NCM460 cells assessed as reduction in cell viability incubated for 72 hrs by CCK8 assay; settings: NCM460, 72 h

With `COc1cc(Nc2nc(N3C[C@@H](C)N[C@@H](C)C3)ncc2F)ccc1NC(=O)c1ccc(C2=CCCC2)s1` the inhibition (Mus musculus [1]) was “Active”, the remaining at 1 h [2] was 102% and the Activity (Mus musculus [3]) was 0.45%. For the same compound, the Activity (Mus musculus [4]) was “Active”, the Activity (SUD4 [5]) was “Active” and the Activity (SUD4 [6]) was “Dose-dependent effect”. For the same compound, the Activity [7] was “Non-Toxic”, the Activity (SUD4 [8]) was “Dose-dependent effect” and the IC50 (SUD4 [9]) was 0.92 µM. For the same compound, the Activity (Toledo [10]) was “inactive”, the IC50 (DOHH-2) was 1.21 µM and the Activity (SUD4 [11]) was 3.42%. For the same compound, the CLint scaled [12] was < 38 mL/min/kg, the Activity (Mus musculus [13]) was “Active” and the Activity [14] was “Non-Toxic”. The Activity (Toledo [15]) was “inactive” and the IC50 (NCM460) was 32.4 µM.
